Calb FLC – C. albicans growth inhibition with fluconazole, primary screen, CaCi-2 strain, Alamar Blue fluorescence; AID 1979, 2009; growth inhibition, % (no concentration beside the values); hit rate 0.57% among 300,000; C. albicans CaCi-2 (fluconazole-resistant clinical isolate) + fluconazole, 48 h;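 active = growth inhibition above about 58% in most replicates, limit read from the data, passing the limit was not always enough; inconclusive = exactly half the replicates above a set limit; inactive = most replicates below a set limit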;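 also: all wells also contain fluconazole at 8 µg/ml as a sub-toxic cotreatment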
NLRP3 yeast inh – NALP3 inflammasome inhibitors in reconstituted yeast, primary screen, luminescence, uHTS; Yeast reconstituted NLRP3/ASC/caspase-1, beta-gal luminescence, 24 h; inhibition, % at 10 µM; hit rate 0.39% among 330,000;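 active = inhibition of 50% or more; inactive = inhibition below 50%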
T cruzi inh – inhibitors of intracellular T. cruzi growth, primary screen, luminescence, NIH3T3 host cells; T. cruzi beta-gal in NIH3T3, 90 h; inhibition, % (no concentration beside the values); hit rate 1.4% among 300,000; AID 1885, 2009;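 active = mean inhibition across valid replicates above about 55%, limit read from the data; inconclusive = mean below that limit but half or more replicates reach it; inactive = mean below it, under half of replicates reach it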;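 also: signal also drops with host cell toxicity which is not excluded here; higher percent means less beta-gal luminescence so fewer parasites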
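System: NIH/3T3 fibroblasts plus reporter T. cruzi. Medium: DMEM plus 2% FBS. Probe or stimulus: 5000 reporter trypomastigotes per well. Compound: single 50 nL compound addition per well in DMSO. Incubation: co-culture of at least 90 h after 3 h attachment. Detection: GalScreen β-gal luminescence, detergent lysis, 60 min. Evaluation: parasite load inhibition, %.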
L major viab – Leishmania major promastigote growth inhibition, primary screen | Leishmania major promastigotes, resazurin fluorescence viability | inhibition, % at 10 µM | hit rate 9% among 200,000; in the data active = inhibition above about 50%;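 also: promastigotes grown with compound for 44 hours at 28 °C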
PolyA inhibitor – polyadenylation inhibitors in yeast reporter cells, primary screen, luminescence, S. cerevisiae. S. cerevisiae SKY197-pL101 polyadenylation reporter, beta-gal luminescence; efflux-impaired pdr1/pdr3 knockout yeast; score 100 = 6 SD above DMSO. activity score, % at 12 µM. hit rate 0.02% among 300,000. AID 1875, 2009;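 active = lowest replicate activity score at least 50, where 100 means six control SD above control mean; inconclusive = lowest score under 50 but half or more replicates reach 50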;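 also: yeast exposed to compound for 9 h at 30 °C; higher score means more reporter readthrough which indicates perturbed polyadenylation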
NALP1 inh – NALP1 inflammasome inhibitors in reconstituted yeast, colorimetric, S. cerevisiae, triplicate retest; inhibition, % at 10 µM; hit rate 0.61% among 280,000; AID 2071, 2009; S. cerevisiae NALP1/ASC/caspase-1 growth, X-gal OD620, 72 h; in the data active = inhibition mostly above about 24%, no sharp cut-off; inactive = mostly below about 32%
Numbers stand for hits; n = inactive; u = inconclusive; x = not tested or not shown. The full list was thinned out, with hits kept by preference.

SMILES	Calb FLC	NLRP3 yeast inh	T cruzi inh	L major viab	PolyA inhibitor	NALP1 inh
CN=c1scc(C)n1/N=C/c1ccc(O)cc1O	n	n	n	58	n	n
O=C1CNC(=S)N1Cc1cccc(Cl)c1	n	n	n	x	n	n
CCOc1ccc(N(CC(=O)Nc2c(C)cccc2C)S(=O)(=O)c2c(C)[nH]c(=O)[nH]c2=O)cc1	n	n	n	x	n	x
O=C(Nc1ccc(N2CCCC2)c(S(=O)(=O)Nc2cccc(C(F)(F)F)c2)c1)c1cccs1	n	n	n	92	n	x
COc1ccc(CCC(C)N(C)Cc2ccccc2)cc1 (stereo not given)	n	n	n	x	n	30
O=C(NC1CCCc2ccccc21)C1CCN(S(=O)(=O)N2CCCCCC2)CC1 (stereo not given)	n	n	n	n	n	n
COc1ccc(S(=O)(=O)n2[nH]c(=O)c(CCO)c2C)c([N+](=O)[O-])c1	n	n	n	n	n	n
CC(C)c1ccccc1NC(=S)NN(Cc1ccccc1)c1ccccc1	n	n	n	54	n	n
Cc1ccccc1OCC(=O)N/N=C/c1cccc(Oc2ccc([N+](=O)[O-])cc2[N+](=O)[O-])c1	n	n	n	74	n	n
COc1ccc(S(=O)(=O)n2nc(C)cc2C)c(C)c1C	n	n	n	50.1	n	n
COc1ccc(N2CCN(C(=O)C3CCC(Cn4c(=S)[nH]c5ccccc5c4=O)CC3)CC2)cc1 (stereo not given)	n	n	n	99	n	n
Cc1ccccc1-c1nn(-c2ccc(F)cc2F)cc1CNCCN(C)C	n	n	n	74	n	n
COC(=O)C1CC23C=CCN4CCC5(c6ccccc6NC15C2C)C43 (stereo not given)	n	n	n	x	n	37.1
Cn1c(=NC(=O)CS(=O)(=O)c2ccccc2)sc2ccccc21	n	n	n	x	n	x
COc1cc(CC(=O)OCC(=O)N2CCCCC2C)cc(OC)c1OC (stereo not given)	n	n	n	x	n	n
COc1cccc(-n2cc(CNCc3cn(C)nc3-c3ccccc3F)cn2)c1	n	n	n	n	n	n
OCCCn1c(CCNc2nc(-c3ccc(F)cc3)cs2)nc2cc(C(F)(F)F)ccc21	n	n	n	x	n	x
C[C@H](CO)N1C[C@H](C)[C@@H](CN(C)C(=O)Nc2ccccc2)Oc2c(NS(=O)(=O)c3cccs3)cccc2C1=O	x	n	x	x	x	x
Brc1ccccc1/C=N/Nc1ccc2ccccc2n1	n	n	n	n	n	n
CSc1cc(-c2ccccc2)n(C)c(=O)c1C#N	103.9	n	n	n	n	n
Cc1onc(-c2ccccc2)c1C(=O)N/N=C/c1ccc([N+](=O)[O-])s1	n	n	n	100	n	n
Cn1c(=O)n(C)c2cc(NC(=O)CSc3nnc(-c4ccccc4O)n3-c3ccccc3)ccc21	n	n	n	60.2	n	n
N#CCSc1nc2c(sc(=S)n2Cc2ccco2)c(=O)n1-c1ccc(F)cc1	n	n	n	96	n	n
CCc1ccc2[nH]c(=O)c(CN(Cc3ccc4c(c3)OCO4)Cc3nnnn3C3CCCC3)cc2c1	n	n	n	97	n	n
COc1ccc(-c2noc(CNC(=O)c3ccoc3C)n2)cc1OC	n	n	n	x	n	n
SMILES	Calb FLC	NLRP3 yeast inh	T cruzi inh	L major viab	PolyA inhibitor	NALP1 inh
COc1cc(-c2ccc3oc(-c4cccc(C)c4)c(C#CC4(O)CCCCC4)c3c2)cc(OC)c1OC	x	n	x	x	x	x
CCSc1nc(-c2cccnc2)ccc1C#N	n	n	n	77	n	n
N#Cc1c(-c2ccccc2)ccnc1Oc1ccccc1	n	n	n	n	n	n
Cc1ccc(CCNC(=O)CNC(=S)N(Cc2ccccc2)Cc2cccnc2)cc1	n	n	72	n	n	n
CCOC(=O)C(=O)c1csc(NC(=O)COc2ccc(N(C)S(=O)(=O)c3ccc(F)cc3)cc2)n1	n	n	n	n	n	n
CCN(c1ccccc1)S(=O)(=O)c1ccc(OC)c(NC(=O)COc2ccc(C(C)=O)cc2)c1	n	n	n	x	n	x

Assay outcomes deposited in PubChem by several laboratories.
